High-throughput results: PubChem, ICCB-Longwood Screening Facility, Harvard Medical School
Only a selection was taken, and hits are over-represented in it overall.
LANA-nucl inh: inhibitors of KSHV LANA binding to nucleosomes; FITC-LANA1-23 / chicken nucleosome fluorescence polarization; stronger effect = lower value; z-score (test concentration not listed); 51,000 compounds, 0.3% hits;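 active = both repeat wells score below -2 in polarization z-score versus plate sample wells, excluding overly bright wells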
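Test system: purified chicken nucleosomes with FITC-labelled LANA N-terminal peptide (1-23); Input: 240 nM purified chicken nucleosomes (480 nM peptide binding sites), final; Medium: TEN-BT buffer, pH 7.5; Timing: 10–45 min, room temperature; Technique: fluorescence polarization, 480 nm excitation, 535 nm parallel and perpendicular emission; Replication: duplicates.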
Ab BasE inh: inhibitors of Acinetobacter baumannii siderophore enzyme BasE; purified BasE, fluorescence polarization binding displacement; inhibition, % (no concentration beside the values); 84,000 compounds, 0.1% hits; AID 485350; in the data active = inhibition above about 25%, passing the limit was not always enough;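 note: 0% = negative plate control signal and 100% = positive plate control signal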
Numbers without * were called inactive.

Results for CN1CCN(c2ccc(N)cc2)CC1 ?
Ab BasE inh: 0

How did CC12CN3CC(C)(CN(C1)C3(C)C)C2O (stereo not drawn) do in these assays?
LANA-nucl inh: 0.44; Ab BasE inh: 0

What do the screens show for `N#Cc1c(/N=C/c2ccc(O)cc2O)sc2c1C1CCN2CC1`?
LANA-nucl inh: -3.9*; Ab BasE inh: 17

Results for CN1CCc2cc3c(c4c2C1Cc1ccccc1-4)OCO3 (stereo not drawn) ?
LANA-nucl inh: -3.2*; Ab BasE inh: 22

Results for CCn1nc(-c2ccccc2)nc2c(=O)n(C)c(=O)nc1-2 ?
LANA-nucl inh: -9.3*; Ab BasE inh: 8

Results for CC1(C)CC(n2cccc2)CC(C)(C)N1 ?
Ab BasE inh: 3

Results for CC(=O)Oc1ccc(Cl)c2cccnc12 ?
LANA-nucl inh: 0.18; Ab BasE inh: 30*

What do the screens show for `Oc1ccc(CN2CCN(c3cccc(C(F)(F)F)c3)CC2)cc1`?
LANA-nucl inh: 0.12; Ab BasE inh: 2

How did CN1CCN(c2cc(Cl)nc(N)n2)CC1 do in these assays?
LANA-nucl inh: -1

Results for COc1ccc2c(c1OC)C(=O)OC2C1c2cc3c(cc2CCN1C)OCO3 (stereo not drawn) ?
LANA-nucl inh: -0.68; Ab BasE inh: -2

What do the screens show for `O=C1/C(=C\c2ccc(N3CCOCC3)cc2)N2CCC1CC2`?
LANA-nucl inh: -0.49; Ab BasE inh: 3

How did CC(C)c1ccc(O)cc1 do in these assays?
Ab BasE inh: 10

How did CC(=O)N1c2nonc2N(C(C)=O)c2nonc21 do in these assays?
LANA-nucl inh: -0.15; Ab BasE inh: 1

What do the screens show for `C=CCn1cc(C=C2C(=O)NC(=O)NC2=O)c2ccccc21`?
LANA-nucl inh: -2.5*; Ab BasE inh: 4

How did CC[C@@]1(O)C[C@H](O[C@H]2C[C@H](N(C)C)[C@H](O)[C@H](C)O2)c2c(cc3c(c2O)C(=O)c2c(O)ccc(O)c2C3=O)[C@H]1C(=O)OC do in these assays?
LANA-nucl inh: -2.8*; Ab BasE inh: 5

How did CCOP1(=S)Oc2cc(Cl)ccc2C(C(F)(F)F)(C(F)(F)F)O1 (stereo not drawn) do in these assays?
Ab BasE inh: 2

What do the screens show for `O=S(=O)(c1ccc(O)cc1)c1ccc(O)cc1`?
Ab BasE inh: 66*

Results for Fc1ccc(NC(=S)NC2CN3CCC2CC3)cc1 (stereo not drawn) ?
Ab BasE inh: 0

What do the screens show for `C[C@H]1O[C@@H](OC2CC[C@]3(C=O)[C@H]4CC[C@]5(C)[C@@H](C6=CC(=O)OC6)CC[C@@]5(O)[C@@H]4CC[C@]3(O)C2)C[C@H](O)[C@@H]1O` (stereo partly drawn)?
LANA-nucl inh: 2; Ab BasE inh: -4

Results for CCOC(=O)CC1=C(C(=O)OCC)C2(C(=O)N(CC(N)=O)c3ccccc32)C(C(=O)OCC)=C(N)O1 (stereo not drawn) ?
LANA-nucl inh: -0.079; Ab BasE inh: 1

How did Cc1ccc(C=C(C#N)C#N)o1 do in these assays?
LANA-nucl inh: -0.56; Ab BasE inh: 4
